Test results as given in ChEMBL document CHEMBL3102768, “Synthesis, biological evaluation and SAR of 3-benzoates of ingenol for treatment of actinic keratosis and non-melanoma skin cancer” (Bioorg Med Chem Lett, 2014).

Columns and labels:
[1] = target: Protein kinase C delta type (Homo sapiens, UniProt Q05655); assay: Activation of PKCdelta (unknown origin) after 40 mins
Procedure, shortened: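 In vitro PKCδ phosphorylation of a PKC peptide substrate, with 0.05 mg/mL phosphatidylserine and no diacylglycerol. Compounds were tested as a twelve-point semilog dilution series starting at 10 µM. The reaction was started with ATP and run 40 min at room temperature.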

[2] = system: HeLa; assay: Induction of necrosis in human HeLa cells assessed as remaining metabolic activity after 30 mins by resazurin dye-based assay; assay type: functional; settings: 0.5 h, read-out: LC50 (the source's name)
Procedure, shortened: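 HeLa cells were exposed to increasing concentrations up to 400 µM for 30 min at 37 °C. Metabolic activity was then measured with a resazurin-based dye (PrestoBlue). LC50 is the concentration giving 50% loss of metabolic activity.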

[3] = system: Keratinocyte; assay: Induction of proimflammatory activity in human primary epidermal keratinocytes assessed as IL-8 release after 6 hrs relative to ingenol 3-angelate; assay type: functional
Procedure, shortened: (§1)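 Adult log-phase primary epidermal keratinocytes were seeded at 10,000 cells/well. Cells were incubated with titrated compound for 6 h at 37 °C in 5% CO2. Secreted IL8 was measured by Meso Scale 4-spot cytokine plates or by HTRF. EC50 and Emax were referenced to the maximal response of ingenol 3-angelate.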

[4] = system: Keratinocyte; assay: Induction of proimflammatory activity in human primary epidermal keratinocytes assessed as IL-8 release after 6 hrs; assay type: functional, cell-based; procedure, shortened: as §1
[5] = system: Keratinocyte; assay: Induction of proimflammatory activity in human primary epidermal keratinocytes assessed as TNFalpha release after 6 hrs relative to ingenol 3-angelate; assay type: functional
Procedure, shortened: (§2)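 Adult log-phase primary epidermal keratinocytes were seeded at 10,000 cells/well. Cells were incubated with titrated compound for 6 h at 37 °C in 5% CO2. Secreted TNFα was measured by Meso Scale 4-spot cytokine plates. EC50 and Emax were referenced to the maximal response of ingenol 3-angelate.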

[6] = system: Keratinocyte; assay: Induction of proimflammatory activity in human primary epidermal keratinocytes assessed as TNFalpha release after 6 hrs; assay type: functional, cell-based; procedure, shortened: as §2
[7] = Immunostimulatory activity in polymorphonuclear leukocytes (unknown origin) assessed as induction of oxidative burst after 40 mins by fluorescence assay relative to ingenol 3-angelate; assay type: functional
Procedure, shortened: (§3)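 PMN were isolated from fresh buffy coats. Cells were incubated 40 min at ambient temperature with titrated compound (top concentration 10 µM) pre-mixed with hydroethidine. Respiratory burst was read as fluorescence at ex 485/em 579 nm. EC50 is the concentration giving 50% of the maximum effect of ingenol 3-angelate; Emax is the maximal response relative to it.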

[8] = Immunostimulatory activity in polymorphonuclear leukocytes (unknown origin) assessed as induction of oxidative burst after 40 mins by fluorescence assay; assay type: functional, cell-based; procedure, shortened: as §3
[9] = Chemical stability of the compound in aqueous buffer with less than 30% organic solvent assessed as compound recovery at pH 7.4 measured over 16 hrs by HPLC analysis; assay type: physicochemical; settings: read-out: Drug recovery
Procedure, shortened: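 A DMSO stock was diluted into pre-heated (37 °C) aqueous buffer pH 7.4 to ≤30% v/v organic content. The solution was held at 37 °C in the HPLC autosampler and injected within 5 min, then repeatedly over 16 h. Recovery was taken from the decrease in compound peak area, with UV detection normally at 270 nm.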

Sequence of Protein kinase C delta type (Q05655 whole entry): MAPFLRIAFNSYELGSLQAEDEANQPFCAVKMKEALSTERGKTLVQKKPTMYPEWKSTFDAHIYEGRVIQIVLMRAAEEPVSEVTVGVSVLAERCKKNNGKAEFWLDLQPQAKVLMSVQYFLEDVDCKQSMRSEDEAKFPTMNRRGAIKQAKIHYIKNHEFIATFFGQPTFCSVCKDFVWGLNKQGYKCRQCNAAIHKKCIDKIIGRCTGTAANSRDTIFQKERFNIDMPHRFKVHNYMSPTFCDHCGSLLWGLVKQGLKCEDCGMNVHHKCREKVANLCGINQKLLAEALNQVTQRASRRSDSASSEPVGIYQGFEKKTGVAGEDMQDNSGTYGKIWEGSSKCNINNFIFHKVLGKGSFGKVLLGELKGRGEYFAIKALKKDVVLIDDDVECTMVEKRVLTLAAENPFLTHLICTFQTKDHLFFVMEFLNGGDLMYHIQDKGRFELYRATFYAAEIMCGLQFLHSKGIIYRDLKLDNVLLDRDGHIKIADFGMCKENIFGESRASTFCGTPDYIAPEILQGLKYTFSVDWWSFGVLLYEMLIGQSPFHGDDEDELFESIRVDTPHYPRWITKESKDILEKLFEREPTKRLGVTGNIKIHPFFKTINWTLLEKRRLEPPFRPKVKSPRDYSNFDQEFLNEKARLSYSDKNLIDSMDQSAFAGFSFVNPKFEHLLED

Compound | EC50 [1] [µM] | CC50 [2] [µM] | Emax [3] [%] | EC50 [4] [µM] | Emax [5] [%] | EC50 [6] [µM] | Emax [7] [%] | EC50 [8] [µM] | remaining at 16 h [9] [%]
CC1=C[C@]23C(=O)[C@@H](C=C(CO)[C@@H](O)[C@]2(O)[C@H]1OC(=O)c1ccccc1-c1ccccc1)[C@H]1[C@@H](C[C@H]3C)C1(C)C | 0.0033 | 77 | 87 | 0.0015 | 91 | 0.0016 | 105 | 0.016 | 77
CNc1ccccc1C(=O)O[C@H]1C(C)=C[C@]23C(=O)[C@@H](C=C(CO)[C@@H](O)[C@]12O)[C@H]1[C@@H](C[C@H]3C)C1(C)C | 0.0025 | 95 | 99 | 0.00079 | 134 | 0.001 | 113 | 0.0067 | 68
CC1=C[C@]23C(=O)[C@@H](C=C(CO)[C@@H](O)[C@]2(O)[C@H]1OC(=O)c1c(C)cccc1C)[C@H]1[C@@H](C[C@H]3C)C1(C)C | 0.0108 | 97 | 66 | 0.062 | 61 | 0.083 | 123 | 0.013 | > 95
CC1=C[C@]23C(=O)[C@@H](C=C(CO)[C@@H](O)[C@]2(O)[C@H]1OC(=O)c1ccccc1Br)[C@H]1[C@@H](C[C@H]3C)C1(C)C | 0.0038 | 141 | 93 | 0.0023 | 96 | 0.0082 | 99 | 0.0043 | 44
CC1=C[C@]23C(=O)[C@@H](C=C(CO)[C@@H](O)[C@]2(O)[C@H]1OC(=O)c1c(C)cccc1N)[C@H]1[C@@H](C[C@H]3C)C1(C)C | 0.008 | 146 | 118 | 0.0082 | 108 | 0.012 | 117 | 0.0086 | > 95
COc1cccc(OC)c1C(=O)O[C@H]1C(C)=C[C@]23C(=O)[C@@H](C=C(CO)[C@@H](O)[C@]12O)[C@H]1[C@@H](C[C@H]3C)C1(C)C | 0.156 | 400 | 107 | 0.044 | 113 | 0.057 | 116 | 0.084 | > 95
CC1=C[C@]23C(=O)[C@@H](C=C(CO)[C@@H](O)[C@]2(O)[C@H]1OC(=O)c1c(C)cccc1O)[C@H]1[C@@H](C[C@H]3C)C1(C)C | 0.0134 | 199 | 105 | 0.071 | 156 | 0.098 | 125 | 0.0094 | > 95
COc1ccccc1C(=O)O[C@H]1C(C)=C[C@]23C(=O)[C@@H](C=C(CO)[C@@H](O)[C@]12O)[C@H]1[C@@H](C[C@H]3C)C1(C)C | 0.0257 | 220 | 100 | 0.042 | 100 | 0.038 | 107 | 0.0068 | 70
